Data: ChEMBL document CHEMBL4043093, “2-Oxo-3, 4-dihydropyrimido[4, 5-d]pyrimidinyl derivatives as new irreversible pan fibroblast growth factor receptor (FGFR) inhibitors” (Eur J Med Chem, 2017)

Assays:
[1] = molecular target: Mitogen-activated protein kinase 8 (Homo sapiens) (UniProt P45983); experiment: Inhibition of wild-type human full length JNK1 (M1 to Q384 residues) expressed in HEK293 cells assessed as residual activity at 1000 nM after 30 mins by Kinomescan method relative to control; format: cell-based
Outline: (§1)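 Single-concentration screen at 1 µM across a 456-kinase KINOMEscan panel. The read-out is Percent Control for each kinase.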

[2] = molecular target: Discoidin domain-containing receptor 2 (Homo sapiens) (UniProt Q16832); experiment: Inhibition of wild-type human partial length DDR2 (V555 to E855 residues) expressed in HEK293 cells assessed as residual activity at 1000 nM after 30 mins by Kinomescan method relative to control; format: cell-based
[3] = molecular target: Mitogen-activated protein kinase 1 (Homo sapiens) (UniProt P28482); experiment: Inhibition of wild-type human full length ERK2 (M1 to S360 residues) expressed in Escherichia coli BL21 assessed as residual activity at 1000 nM after 30 mins by Kinomescan method relative to control; outline: as §1
[4] = molecular target: Mitogen-activated protein kinase kinase kinase 6 (Homo sapiens) (UniProt O95382); experiment: Inhibition of wild-type human partial length ASK2 (M278 to R972 residues) expressed in HEK293 cells assessed as residual activity at 1000 nM after 30 mins by Kinomescan method relative to control; format: cell-based
Sequence of Mitogen-activated protein kinase kinase kinase 6 (Homo sapiens) (O95382 whole entry, the tested form may be a part): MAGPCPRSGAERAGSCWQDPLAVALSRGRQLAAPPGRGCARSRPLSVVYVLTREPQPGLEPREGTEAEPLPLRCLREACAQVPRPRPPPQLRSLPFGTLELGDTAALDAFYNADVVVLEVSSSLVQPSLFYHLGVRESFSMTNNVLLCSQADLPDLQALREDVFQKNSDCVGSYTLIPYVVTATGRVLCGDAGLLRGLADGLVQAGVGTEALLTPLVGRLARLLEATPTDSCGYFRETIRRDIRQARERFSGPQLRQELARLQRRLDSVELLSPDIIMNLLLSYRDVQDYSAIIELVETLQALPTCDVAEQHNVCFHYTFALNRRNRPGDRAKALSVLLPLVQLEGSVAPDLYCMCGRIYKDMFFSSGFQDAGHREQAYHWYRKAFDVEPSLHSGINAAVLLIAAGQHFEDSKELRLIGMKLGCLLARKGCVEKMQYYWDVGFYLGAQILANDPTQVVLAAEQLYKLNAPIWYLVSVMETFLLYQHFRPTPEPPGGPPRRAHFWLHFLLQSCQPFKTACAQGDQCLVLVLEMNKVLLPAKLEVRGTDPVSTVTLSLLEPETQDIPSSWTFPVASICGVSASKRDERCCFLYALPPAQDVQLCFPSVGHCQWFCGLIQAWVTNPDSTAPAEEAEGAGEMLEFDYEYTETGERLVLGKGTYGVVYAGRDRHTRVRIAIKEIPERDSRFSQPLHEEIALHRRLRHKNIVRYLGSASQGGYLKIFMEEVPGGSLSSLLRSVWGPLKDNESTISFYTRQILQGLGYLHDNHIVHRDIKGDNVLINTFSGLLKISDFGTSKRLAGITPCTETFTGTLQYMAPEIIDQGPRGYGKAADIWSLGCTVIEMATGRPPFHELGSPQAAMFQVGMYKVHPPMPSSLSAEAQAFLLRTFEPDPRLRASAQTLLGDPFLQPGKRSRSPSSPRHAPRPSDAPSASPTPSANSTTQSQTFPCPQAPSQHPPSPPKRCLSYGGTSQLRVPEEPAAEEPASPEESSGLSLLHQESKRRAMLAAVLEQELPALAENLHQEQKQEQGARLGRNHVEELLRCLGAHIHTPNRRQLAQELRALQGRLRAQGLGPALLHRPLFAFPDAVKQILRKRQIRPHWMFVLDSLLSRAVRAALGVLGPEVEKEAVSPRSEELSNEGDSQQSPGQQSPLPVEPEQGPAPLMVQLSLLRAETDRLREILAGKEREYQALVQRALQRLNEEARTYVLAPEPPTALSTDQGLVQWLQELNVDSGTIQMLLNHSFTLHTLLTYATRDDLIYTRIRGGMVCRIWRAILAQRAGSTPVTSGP

[5] = molecular target: Serine/threonine-protein kinase 38-like (Homo sapiens) (UniProt Q9Y2H1); experiment: Inhibition of wild-type human partial length NDR2 (N34 to E447 residues) expressed in Escherichia coli BL21 assessed as residual activity at 1000 nM after 30 mins by Kinomescan method relative to control
[6] = molecular target: Rhodopsin kinase GRK7 (Homo sapiens) (UniProt Q8WTQ7); experiment: Inhibition of wild-type human full length GRK7 (M1 to L553 residues) expressed in HEK293 cells assessed as residual activity at 1000 nM after 30 mins by Kinomescan method relative to control; format: cell-based; outline: as §1
Sequence of Rhodopsin kinase GRK7 (Homo sapiens) (Q8WTQ7 whole entry, the tested form may be a part): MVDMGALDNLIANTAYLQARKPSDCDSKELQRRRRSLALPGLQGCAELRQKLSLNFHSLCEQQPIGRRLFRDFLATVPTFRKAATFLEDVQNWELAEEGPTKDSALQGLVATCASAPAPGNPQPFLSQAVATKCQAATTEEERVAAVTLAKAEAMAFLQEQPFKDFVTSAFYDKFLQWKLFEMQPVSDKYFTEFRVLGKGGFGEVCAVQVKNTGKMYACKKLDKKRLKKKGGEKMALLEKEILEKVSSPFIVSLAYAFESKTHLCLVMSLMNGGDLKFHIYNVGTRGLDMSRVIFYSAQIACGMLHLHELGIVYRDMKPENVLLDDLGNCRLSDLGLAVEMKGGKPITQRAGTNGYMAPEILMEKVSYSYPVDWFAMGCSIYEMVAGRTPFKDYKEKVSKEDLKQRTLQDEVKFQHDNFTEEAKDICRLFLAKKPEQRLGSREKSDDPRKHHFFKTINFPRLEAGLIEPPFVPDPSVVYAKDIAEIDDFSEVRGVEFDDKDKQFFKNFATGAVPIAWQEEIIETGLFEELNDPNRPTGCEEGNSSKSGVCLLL

[7] = molecular target: Aurora kinase B (Homo sapiens) (UniProt Q96GD4); experiment: Inhibition of wild-type human partial length AURKB (D25 to A303 residues) expressed in HEK293 cells assessed as residual activity at 1000 nM after 30 mins by Kinomescan method relative to control; format: cell-based
Sequence of Aurora kinase B (Homo sapiens) (Q96GD4 whole entry, the tested form may be a part): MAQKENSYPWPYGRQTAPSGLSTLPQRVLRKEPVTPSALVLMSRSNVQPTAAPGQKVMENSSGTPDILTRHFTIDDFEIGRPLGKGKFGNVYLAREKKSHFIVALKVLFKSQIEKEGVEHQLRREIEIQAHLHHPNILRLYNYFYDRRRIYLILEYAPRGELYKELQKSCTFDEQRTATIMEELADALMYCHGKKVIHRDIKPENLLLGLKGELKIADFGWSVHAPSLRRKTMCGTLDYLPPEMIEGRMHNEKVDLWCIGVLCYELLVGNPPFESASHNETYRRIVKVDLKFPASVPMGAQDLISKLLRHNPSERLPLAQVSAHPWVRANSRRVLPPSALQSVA

[8] = molecular target: Ribosomal protein S6 kinase alpha-6 (Homo sapiens) (UniProt Q9UK32); experiment: Inhibition of wild-type human partial length N-terminal RSK4 kinase domain 1 (M1 to E397 residues) expressed in HEK293 cells assessed as residual activity at 1000 nM after 30 mins by Kinomescan method relative to control; format: cell-based
[9] = molecular target: Tyrosine-protein kinase FRK (Homo sapiens) (UniProt P42685); experiment: Inhibition of wild-type human partial length FRK (A215 to F503 residues) expressed in Escherichia coli BL21 assessed as residual activity at 1000 nM after 30 mins by Kinomescan method relative to control
[10] = molecular target: Dual specificity protein kinase CLK3 (Homo sapiens) (UniProt P49761); experiment: Inhibition of wild-type human full length CLK3 (M1 to R490 residues) expressed in Escherichia coli BL21 assessed as residual activity at 1000 nM after 30 mins by Kinomescan method relative to control
Sequence of Dual specificity protein kinase CLK3 (Homo sapiens) (P49761 whole entry, looked up, the tested form may be a part): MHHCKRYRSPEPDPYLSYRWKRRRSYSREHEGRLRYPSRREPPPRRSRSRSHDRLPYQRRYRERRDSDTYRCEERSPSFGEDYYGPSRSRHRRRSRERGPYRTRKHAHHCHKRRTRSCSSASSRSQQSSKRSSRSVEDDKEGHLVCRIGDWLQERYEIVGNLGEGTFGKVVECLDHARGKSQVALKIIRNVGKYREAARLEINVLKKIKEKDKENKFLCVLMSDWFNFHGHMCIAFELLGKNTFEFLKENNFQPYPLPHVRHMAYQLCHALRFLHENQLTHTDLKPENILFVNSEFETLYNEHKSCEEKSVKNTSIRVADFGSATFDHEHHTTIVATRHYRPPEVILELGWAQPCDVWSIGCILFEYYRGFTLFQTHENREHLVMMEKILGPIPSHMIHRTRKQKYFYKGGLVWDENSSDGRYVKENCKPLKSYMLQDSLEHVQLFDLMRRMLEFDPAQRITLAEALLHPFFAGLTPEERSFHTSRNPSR
Outline: (§2)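 Single-point screen at a fixed 1 µM, run within a 456-kinase DiscoveRx KINOMEscan panel. Each kinase's read-out is Percent Control, i.e. signal relative to a control without compound. Hits were scored by a Percent Control < 35 cut-off, and an S(35) selectivity score was calculated across the non-mutant kinases.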

[11] = molecular target: Tyrosine-protein kinase CSK (Homo sapiens) (UniProt P41240); experiment: Inhibition of wild-type human full length CSK (M1 to L450 residues) expressed in Escherichia coli BL21 assessed as residual activity at 1000 nM after 30 mins by Kinomescan method relative to control; outline: as §2
[12] = molecular target: RAF proto-oncogene serine/threonine-protein kinase (Homo sapiens) (UniProt P04049); experiment: Inhibition of wild-type human partial length RAF1 (I330 to T640 residues) expressed in Escherichia coli BL21 assessed as residual activity at 1000 nM after 30 mins by Kinomescan method relative to control
[13] = molecular target: Tyrosine-protein kinase ABL1 (Homo sapiens) (UniProt P00519); experiment: Inhibition of wild-type human non-phosphorylated ABL1 (S229 to K512 residues) expressed in HEK293 cells assessed as residual activity at 1000 nM after 30 mins by Kinomescan method relative to control; format: cell-based
[14] = tested on: Tyrosine-protein kinase ABL1 (Homo sapiens), P00519 [T315I]; experiment: Inhibition of human non-phosphorylated ABL1 T315I mutant (S229 to K512 residues) expressed in HEK293 cells assessed as residual activity at 1000 nM after 30 mins by Kinomescan method relative to control; format: cell-based
Outline: (§3)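 KINOMEscan binding panel of 456 kinases, with the test compound at a single concentration of 1 µM. Read-out is Percent Control.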

[15] = molecular target: Serine/threonine-protein kinase/endoribonuclease IRE1 (Homo sapiens) (UniProt O75460); experiment: Inhibition of wild-type human partial length ERN1 (S551 to E852 residues) expressed in HEK293 cells assessed as residual activity at 1000 nM after 30 mins by Kinomescan method relative to control; format: cell-based
[16] = molecular target: Cyclin-dependent kinase 18 (Homo sapiens) (UniProt Q07002); experiment: Inhibition of wild-type human full length PCTK3 (M3 to F474 residues) expressed in Escherichia coli BL21 assessed as residual activity at 1000 nM after 30 mins by Kinomescan method relative to control; outline: as §1
[17] = molecular target: VEGFR2 (vascular endothelial growth factor receptor 2) (Homo sapiens, UniProt P35968); experiment: Inhibition of wild-type human partial length VEGFR2 (R787 to P1253 residues) expressed in HEK293 cells assessed as residual activity at 1000 nM after 30 mins by Kinomescan method relative to control; format: cell-based; conditions: read-out: Activity
[18] = tested on: Serine/threonine-protein kinase B-raf (Homo sapiens), P15056 [V600E]; experiment: Inhibition of human partial length BRAF V600E mutant (S429 to E741 residues) expressed in HEK293 cells assessed as residual activity at 1000 nM after 30 mins by Kinomescan method relative to control; format: cell-based; outline: as §3
Sequence of Serine/threonine-protein kinase B-raf (Homo sapiens), P15056 [V600E] (P15056 whole entry V600E, the tested form may be a part): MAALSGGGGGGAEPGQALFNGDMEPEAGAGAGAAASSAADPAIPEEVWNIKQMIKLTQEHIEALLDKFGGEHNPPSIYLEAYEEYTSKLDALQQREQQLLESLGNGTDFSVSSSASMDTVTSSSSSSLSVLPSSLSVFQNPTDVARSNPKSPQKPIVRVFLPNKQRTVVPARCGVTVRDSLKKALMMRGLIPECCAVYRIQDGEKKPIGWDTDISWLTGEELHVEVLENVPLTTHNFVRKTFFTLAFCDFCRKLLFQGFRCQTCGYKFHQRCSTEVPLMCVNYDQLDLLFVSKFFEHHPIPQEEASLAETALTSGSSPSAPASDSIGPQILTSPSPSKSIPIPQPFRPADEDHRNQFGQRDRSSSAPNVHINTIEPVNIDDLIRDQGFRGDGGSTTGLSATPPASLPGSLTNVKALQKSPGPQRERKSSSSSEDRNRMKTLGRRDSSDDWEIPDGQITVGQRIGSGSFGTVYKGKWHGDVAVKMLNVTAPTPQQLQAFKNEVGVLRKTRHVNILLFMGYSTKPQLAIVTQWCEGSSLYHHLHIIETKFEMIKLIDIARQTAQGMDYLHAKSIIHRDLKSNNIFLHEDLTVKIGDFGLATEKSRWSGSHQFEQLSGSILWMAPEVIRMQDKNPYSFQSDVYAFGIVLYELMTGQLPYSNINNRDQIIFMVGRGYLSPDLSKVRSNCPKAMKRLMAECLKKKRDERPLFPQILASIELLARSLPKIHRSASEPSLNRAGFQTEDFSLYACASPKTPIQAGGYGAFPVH

[19] = molecular target: Tyrosine-protein kinase JAK1 (Homo sapiens) (UniProt P23458); experiment: Inhibition of wild-type human partial length JAK1 JH2 pseudokinase domain (R537 to D855 residues) expressed in HEK293 cells assessed as residual activity at 1000 nM after 30 mins by Kinomescan method relative to control; format: cell-based
[20] = molecular target: Non-receptor tyrosine-protein kinase TYK2 (Homo sapiens) (UniProt P29597); experiment: Inhibition of wild-type human partial length TYK2 JH2 pseudokinase domain (G556 to D888 residues) expressed in HEK293 cells assessed as residual activity at 1000 nM after 30 mins by Kinomescan method relative to control; format: cell-based
Sequence of Non-receptor tyrosine-protein kinase TYK2 (Homo sapiens) (P29597 whole entry, the tested form may be a part): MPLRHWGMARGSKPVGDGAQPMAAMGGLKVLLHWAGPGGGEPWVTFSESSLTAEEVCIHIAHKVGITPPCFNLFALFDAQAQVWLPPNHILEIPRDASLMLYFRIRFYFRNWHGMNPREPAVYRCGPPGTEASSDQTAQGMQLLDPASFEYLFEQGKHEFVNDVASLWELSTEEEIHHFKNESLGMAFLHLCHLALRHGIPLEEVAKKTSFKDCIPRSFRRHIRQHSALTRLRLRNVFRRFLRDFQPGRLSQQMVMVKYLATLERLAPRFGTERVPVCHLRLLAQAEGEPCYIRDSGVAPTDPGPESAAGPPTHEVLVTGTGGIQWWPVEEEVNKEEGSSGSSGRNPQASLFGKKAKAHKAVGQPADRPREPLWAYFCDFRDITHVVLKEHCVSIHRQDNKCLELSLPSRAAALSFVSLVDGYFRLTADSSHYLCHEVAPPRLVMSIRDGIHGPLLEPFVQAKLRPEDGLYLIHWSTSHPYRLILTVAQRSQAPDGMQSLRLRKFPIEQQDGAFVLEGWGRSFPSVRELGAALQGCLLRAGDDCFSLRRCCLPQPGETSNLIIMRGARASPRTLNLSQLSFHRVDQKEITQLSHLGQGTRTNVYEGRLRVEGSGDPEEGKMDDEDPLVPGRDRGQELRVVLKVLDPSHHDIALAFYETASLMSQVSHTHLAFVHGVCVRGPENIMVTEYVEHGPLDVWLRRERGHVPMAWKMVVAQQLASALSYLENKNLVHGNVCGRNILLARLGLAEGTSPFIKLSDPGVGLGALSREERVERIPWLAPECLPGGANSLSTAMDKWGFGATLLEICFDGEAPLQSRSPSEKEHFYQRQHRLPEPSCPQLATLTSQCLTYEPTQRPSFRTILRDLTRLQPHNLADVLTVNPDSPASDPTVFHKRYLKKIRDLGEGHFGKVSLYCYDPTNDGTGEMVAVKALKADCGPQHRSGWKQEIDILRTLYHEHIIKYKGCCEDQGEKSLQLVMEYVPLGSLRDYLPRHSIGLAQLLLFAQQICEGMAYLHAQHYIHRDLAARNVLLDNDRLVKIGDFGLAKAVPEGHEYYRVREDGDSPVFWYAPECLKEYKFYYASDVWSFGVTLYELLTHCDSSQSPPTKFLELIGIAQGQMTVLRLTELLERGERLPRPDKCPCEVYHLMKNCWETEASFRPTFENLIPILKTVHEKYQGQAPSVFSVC

[21] = molecular target: Dual specificity mitogen-activated protein kinase kinase 6 (Homo sapiens) (UniProt P52564); experiment: Inhibition of wild-type human partial length MEK6 (K36 to D334 residues) expressed in Escherichia coli BL21 assessed as residual activity at 1000 nM after 30 mins by Kinomescan method relative to control
Sequence of Dual specificity mitogen-activated protein kinase kinase 6 (Homo sapiens) (P52564 whole entry, the tested form may be a part): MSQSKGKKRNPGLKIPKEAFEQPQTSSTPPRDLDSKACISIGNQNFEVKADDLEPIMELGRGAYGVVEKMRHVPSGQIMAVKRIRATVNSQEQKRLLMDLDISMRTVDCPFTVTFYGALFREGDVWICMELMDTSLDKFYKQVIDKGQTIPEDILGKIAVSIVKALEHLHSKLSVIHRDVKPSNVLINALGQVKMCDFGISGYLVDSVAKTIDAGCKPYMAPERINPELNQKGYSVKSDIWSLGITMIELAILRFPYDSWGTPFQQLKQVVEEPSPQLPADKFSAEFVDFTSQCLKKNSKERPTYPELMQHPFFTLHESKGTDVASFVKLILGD

Compound: COc1cc(OC)c(Cl)c(N2Cc3cnc(Nc4ccc(F)cc4)nc3N(C3CCN(C(=O)/C=C/CN(C)C)CC3)C2=O)c1Cl
- Activity [1]: 87%
- Activity [2]: 77%
- Activity [3]: 100%
- Activity [4]: 100%
- Activity [5]: 100%
- Activity [6]: 99%
- Activity [7]: 95%
- Activity [8]: 100%
- Activity [9]: 59%
- Activity [10]: 100%
- Activity [11]: 100%
- Activity [12]: 96%
- Activity [13]: 32%
- Activity [14]: 100%
- Activity [15]: 100%
- Activity [16]: 93%
- activity at 0.5 h, 1 µM [17]: 7.3%
- Activity [18]: 83%
- Activity [19]: 97%
- Activity [20]: 95%
- Activity [21]: 92%
